The source made the active and inactive calls. The rule behind the calls is not given here.
Tests used:
[1] = test system: Mus musculus; assay: Anticonvulsant activity in CF1 albino mouse assessed as inhibition of maximal electroshock-induced seizures at 30 mg/kg, ip after 0.5 hrs; assay type: functional, organism-based; set-up: dose 30 mg/kg
Outline: (§1)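 Test compounds suspended in 0.5% methylcellulose and given ip to adult male CF no. 1 albino mice (18-25 g) at 0.01 mL/g body weight before maximal electroshock challenge.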

[2] = test system: Mus musculus; assay: Teratogenic effect in SWV mouse assessed as resorptions at 301 mg/kg, ip administered on morning of day 8 of gestation; assay type: toxicity, organism-based; set-up: dose 301 mg/kg, route intraperitoneal; conditions: in vivo
[3] = test system: Mus musculus; assay: Neurotoxicity in CF1 albino mouse assessed as motor impairment at 30 mg/kg, ip after 0.5 hrs; assay type: toxicity, organism-based; set-up: dose 30 mg/kg, route intraperitoneal; conditions: in vivo
[4] = test system: Mus musculus; assay: Anticonvulsant activity in CF1 albino mouse assessed as inhibition of subcutaneous pentylenetetrazole-induced seizures at 100 mg/kg, ip after 0.5 hrs; assay type: functional, organism-based; set-up: dose 100 mg/kg
Outline: (§2)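 Adult male CF no. 1 albino mice (18-25 g) dosed ip with compound suspended in 0.5% methylcellulose (0.01 mL/g). Convulsant: pentylenetetrazol dissolved in 0.9% saline as a 0.85% solution for mice, given subcutaneously.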

[5] = test system: Mus musculus; assay: Teratogenic effect in SWV mouse assessed as dead fetuses at 452 mg/kg, ip administered on morning of day 8 of gestation; assay type: toxicity, organism-based; set-up: dose 452 mg/kg, route intraperitoneal; conditions: in vivo
[6] = test system: Mus musculus; assay: Teratogenic effect in SWV mouse assessed as resorptions at 452 mg/kg, ip administered on morning of day 8 of gestation; assay type: toxicity, organism-based; set-up: dose 452 mg/kg, route intraperitoneal; conditions: in vivo
[7] = test system: Mus musculus; assay: Teratogenic effect in SWV mouse assessed as resorptions at 181 mg/kg, ip administered on morning of day 8 of gestation; assay type: toxicity, organism-based; set-up: dose 181 mg/kg, route intraperitoneal; conditions: in vivo
[8] = test system: Mus musculus; assay: Anticonvulsant activity in CF1 albino mouse assessed as inhibition of subcutaneous pentylenetetrazole-induced seizures at 30 mg/kg, ip after 0.5 hrs; assay type: functional, organism-based; set-up: dose 30 mg/kg; outline: as §2
[9] = test system: Mus musculus; assay: Anticonvulsant activity in CF1 albino mouse assessed as inhibition of subcutaneous pentylenetetrazole-induced seizures at 100 mg/kg, ip after 4 hrs; assay type: functional, organism-based; set-up: dose 100 mg/kg; outline: as §2
[10] = test system: Mus musculus; assay: Teratogenic effect in SWV mouse assessed as dead fetuses at 91 mg/kg, ip administered on morning of day 8 of gestation; assay type: toxicity, organism-based; set-up: dose 91 mg/kg, route intraperitoneal; conditions: in vivo
[11] = test system: Mus musculus; assay: Anticonvulsant activity in CF1 albino mouse assessed as inhibition of maximal electroshock-induced seizures at 100 mg/kg, ip after 0.5 hrs; assay type: functional, organism-based; set-up: dose 100 mg/kg; outline: as §1
[12] = test system: Mus musculus; assay: Neurotoxicity in CF1 albino mouse assessed as motor impairment at 100 mg/kg, ip after 4 hrs; assay type: toxicity, organism-based; set-up: dose 100 mg/kg, route intraperitoneal; conditions: in vivo
[13] = test system: Mus musculus; assay: Anticonvulsant activity in CF1 albino mouse assessed as inhibition of subcutaneous pentylenetetrazole-induced seizures at 300 mg/kg, ip after 4 hrs; assay type: functional, organism-based; set-up: dose 300 mg/kg; outline: as §2
[14] = test system: Mus musculus; assay: Neurotoxicity in CF1 albino mouse assessed as motor impairment at 30 mg/kg, ip after 4 hrs; assay type: toxicity, organism-based; set-up: dose 30 mg/kg, route intraperitoneal; conditions: in vivo
[15] = test system: Mus musculus; assay: Teratogenic effect in SWV mouse assessed as resorptions at 91 mg/kg, ip administered on morning of day 8 of gestation; assay type: toxicity, organism-based; set-up: dose 91 mg/kg, route intraperitoneal; conditions: in vivo
[16] = test system: Mus musculus; assay: Teratogenic effect in SWV mouse assessed as dead fetuses at 301 mg/kg, ip administered on morning of day 8 of gestation; assay type: toxicity, organism-based; set-up: dose 301 mg/kg, route intraperitoneal; conditions: in vivo
[17] = test system: Mus musculus; assay: Anticonvulsant activity in CF1 albino mouse assessed as inhibition of maximal electroshock-induced seizures at 100 mg/kg, ip after 4 hrs; assay type: functional, organism-based; set-up: dose 100 mg/kg; outline: as §1
[18] = test system: Mus musculus; assay: Teratogenic effect in SWV mouse assessed as fetuses with neural tube deffects at 301 mg/kg, ip administered on morning of day 8 of gestation; assay type: toxicity, organism-based; set-up: dose 301 mg/kg, route intraperitoneal; conditions: in vivo
[19] = test system: Mus musculus; assay: Teratogenic effect in SWV mouse assessed as live fetuses at 301 mg/kg, ip administered on morning of day 8 of gestation; assay type: toxicity, organism-based; set-up: dose 301 mg/kg, route intraperitoneal; conditions: in vivo
Outline: (§3)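 Two-month-old nulligravid SWV females were mated overnight and checked for vaginal plugs the next morning; gestation onset was set at 10 p.m. the previous night. On gestation day 8.5, each dam received a single ip injection (0.55-2.7 mmol/kg range) or vehicle (25% aqueous Cremophor EL) at 10 μL/g body weight. Litters were scored for implants, resorptions, live and dead fetuses, and fetuses with neural tube defects.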

[20] = test system: Mus musculus; assay: Neurotoxicity in CF1 albino mouse assessed as motor impairment at 100 mg/kg, ip after 0.5 hrs; assay type: toxicity, organism-based; set-up: dose 100 mg/kg, route intraperitoneal; conditions: in vivo
[21] = test system: Mus musculus; assay: Anticonvulsant activity in CF1 albino mouse assessed as inhibition of maximal electroshock-induced seizures at 30 mg/kg, ip after 4 hrs; assay type: functional, organism-based; set-up: dose 30 mg/kg; outline: as §1
[22] = test system: Mus musculus; assay: Anticonvulsant activity in CF1 albino mouse assessed as inhibition of maximal electroshock-induced seizures at 300 mg/kg, ip after 4 hrs; assay type: functional, organism-based; set-up: dose 300 mg/kg; outline: as §1
[23] = test system: Mus musculus; assay: Neurotoxicity in CF1 albino mouse assessed as motor impairment at 300 mg/kg, ip after 4 hrs; assay type: toxicity, organism-based; set-up: dose 300 mg/kg, route intraperitoneal; conditions: in vivo
[24] = test system: Mus musculus; assay: Teratogenic effect in SWV mouse assessed as live fetuses at 452 mg/kg, ip administered on morning of day 8 of gestation; assay type: toxicity, organism-based; set-up: dose 452 mg/kg, route intraperitoneal; conditions: in vivo
[25] = test system: Mus musculus; assay: Anticonvulsant activity in CF1 albino mouse assessed as inhibition of subcutaneous pentylenetetrazole-induced seizures at 30 mg/kg, ip after 4 hrs; assay type: functional, organism-based; set-up: dose 30 mg/kg; outline: as §2
[26] = test system: Mus musculus; assay: Neurotoxicity in CF1 albino mouse assessed as motor impairment at 300 mg/kg, ip after 0.5 hrs; assay type: toxicity, organism-based; set-up: dose 300 mg/kg, route intraperitoneal; conditions: in vivo
[27] = test system: Mus musculus; assay: Anticonvulsant activity in CF1 albino mouse assessed as inhibition of subcutaneous pentylenetetrazole-induced seizures at 300 mg/kg, ip after 0.5 hrs; assay type: functional, organism-based; set-up: dose 300 mg/kg; outline: as §2
[28] = test system: Mus musculus; assay: Teratogenic effect in SWV mouse assessed as live fetuses at 91 mg/kg, ip administered on morning of day 8 of gestation; assay type: toxicity, organism-based; set-up: dose 91 mg/kg, route intraperitoneal; conditions: in vivo
[29] = test system: Mus musculus; assay: Anticonvulsant activity in CF1 albino mouse assessed as inhibition of maximal electroshock-induced seizures at 300 mg/kg, ip after 0.5 hrs; assay type: functional, organism-based; set-up: dose 300 mg/kg; outline: as §1
[30] = test system: Mus musculus; assay: Teratogenic effect in SWV mouse assessed as resorptions at 156 mg/kg, ip administered on morning of day 8 of gestation; assay type: toxicity, organism-based; set-up: dose 156 mg/kg, route intraperitoneal; conditions: in vivo
Outline: (§4)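 SWV inbred mice: two-month-old nulligravid females mated overnight with males and checked for vaginal plugs next morning; gestation onset taken as 10 p.m. the previous night. On gestation day 8.5 each dam got one ip injection, 0.55–2.7 mmol/kg, in 25% aqueous Cremophor EL (vehicle controls dosed alike), 10 μL/g body weight. Litters and implants tallied; resorptions and live fetuses reported as counts with percentages.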

[31] = test system: Mus musculus; assay: Teratogenic effect in SWV mouse assessed as live fetuses at 156 mg/kg, ip administered on morning of day 8 of gestation; assay type: toxicity, organism-based; set-up: dose 156 mg/kg, route intraperitoneal; conditions: in vivo; outline: as §3
[32] = test system: Rattus norvegicus; assay: Neurotoxicity in Sprague-Dawley rat assessed as motor impairment at 30 mg/kg, po after 0.25 to 4 hrs; conditions: in vivo
[33] = test system: Mus musculus; assay: Teratogenic effect in SWV mouse assessed as live fetuses at 310 mg/kg, ip administered on morning of day 8 of gestation; assay type: toxicity, organism-based; set-up: dose 310 mg/kg, route intraperitoneal; conditions: in vivo; outline: as §3
[34] = test system: Mus musculus; assay: Teratogenic effect in SWV mouse assessed as fetuses with neural tube deffects at 511 mg/kg, ip administered on morning of day 8 of gestation; assay type: toxicity, organism-based; set-up: dose 511 mg/kg, route intraperitoneal; conditions: in vivo; outline: as §3
[35] = organism: Rattus norvegicus; assay: Protective index, ratio of TD50 for rat to ED50 for maximal electroshock-induced rat seizure model
[36] = test system: Mus musculus; assay: Teratogenic effect in SWV mouse assessed as fetuses with neural tube deffects at 310 mg/kg, ip administered on morning of day 8 of gestation; assay type: toxicity, organism-based; set-up: dose 310 mg/kg, route intraperitoneal; conditions: in vivo; outline: as §3
[37] = test system: Mus musculus; assay: Teratogenic effect in SWV mouse assessed as resorptions at 310 mg/kg, ip administered on morning of day 8 of gestation; assay type: toxicity, organism-based; set-up: dose 310 mg/kg, route intraperitoneal; conditions: in vivo; outline: as §4
[38] = test system: Rattus norvegicus; assay: Anticonvulsant activity in Sprague-Dawley rat assessed as inhibition of maximal electroshock-induced seizures at 30 mg/kg, po after 4 hrs
[39] = test system: Rattus norvegicus; assay: Anticonvulsant activity in po dosed rat assessed as inhibition of maximal electroshock-induced seizures
[40] = test system: Rattus norvegicus; assay: Anticonvulsant activity in Sprague-Dawley rat assessed as inhibition of maximal electroshock-induced seizures at 30 mg/kg, po after 2 hrs
[41] = test system: Mus musculus; assay: Teratogenic effect in SWV mouse assessed as resorptions at 511 mg/kg, ip administered on morning of day 8 of gestation; assay type: toxicity, organism-based; set-up: dose 511 mg/kg, route intraperitoneal; conditions: in vivo; outline: as §4
[42] = test system: Mus musculus; assay: Teratogenic effect in SWV mouse assessed as live fetuses at 511 mg/kg, ip administered on morning of day 8 of gestation; assay type: toxicity, organism-based; set-up: dose 511 mg/kg, route intraperitoneal; conditions: in vivo; outline: as §4

SMILES | Activity [1] | Activity [3] | Activity [4] | Activity [8] | Activity [9] | Activity [11] | Activity [12] | Activity [13] | Activity [14] | Activity [20] | Activity [21] | Activity [22] | Activity [23] | Activity [25] | Activity [26] | Activity [27] | Activity [29] | also measured
CCCC(CCC)C(=O)O [VALPROIC ACID] | inactive | Non-toxic | inactive | inactive | inactive | inactive | Non-toxic | inactive | Non-toxic | Non-toxic | inactive | inactive | Non-toxic | inactive | Toxic | Active | Active | Activity [2]: 11%; Activity [5]: 0.6%; Activity [6]: 11.3%; Activity [7]: 7.7%; Activity [10]: 0.7%; Activity [15]: 5.7%; Activity [16]: 2.6%; Activity [17]: inactive; Activity [18]: 1.5%; Activity [19]: 86.4%; Activity [24]: 88.1%; Activity [28]: 93.6%
CCC(CC)C(=O)NCc1ccc(S(N)(=O)=O)cc1 | inactive | Non-toxic | inactive | inactive | inactive | Active | Non-toxic | inactive | Non-toxic | Non-toxic | inactive | Active | Non-toxic | inactive | Non-toxic | inactive | Active | Activity [30]: 5.6%; Activity [31]: 94.4%; Activity [32]: Non-toxic; Activity [33]: 93.5%; Activity [34]: 3.1%; Ratio TD50/ED50 [35]: >20.2; Activity [36]: 3.4%; Activity [37]: 6.5%; Activity [38]: inactive; ED50 [39]: 24.7 mg/kg; Activity [40]: inactive; Activity [41]: 6.4%; Activity [42]: 93.6%

Source: ChEMBL document CHEMBL1155468, “Syntheses and evaluation of anticonvulsant profile and teratogenicity of novel amide derivatives of branched aliphatic carboxylic acids with 4-aminobenzensulfonamide” (J Med Chem, 2010)
